Experimental data from ChEMBL document CHEMBL4257441, “Protection effect of intracellular melanin from Lachnum YM156 and Haikunshenxi capsule combination on adenine-induced chronic renal failure in mice” (Medchemcomm, 2017).
The source made the active and inactive calls. The rule behind the calls is not given here.

Tests used:
Mus musculus [1] = assay: Protective effect against adenine-induced chronic renal failure in Kunming mouse assessed as nephridial SOD levels at 200 mg/kg, ig qd administered for 4 successive weeks by hydroxylamine method (reference value: 30.45 +/- 1.12 U/mg); assay type: functional
Mus musculus [2] = assay: Protective effect against adenine-induced chronic renal failure in Kunming mouse assessed as nephridial CAT levels at 200 mg/kg, ig qd administered for 4 successive weeks by visible spectrometry method (reference value: 44.13 +/- 1.25 U/mg); assay type: functional
Mus musculus [3] = assay: Protective effect against adenine-induced chronic renal failure in ig dosed Kunming mouse assessed as decrease in nephridial iNOS levels administered as qd for 4 successive weeks; assay type: functional, organism-based
Method in brief: (§1)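 CRF model made by chronic dietary adenine in male Kunming mice (20 ± 5 g); oral dosing at 100 or 200 mg kg–1, alone or with Haikunshenxi capsule; ten mice per group. Kidney tissue TNF-α, IL-1β and IL-6 measured as pg per mg protein, and iNOS activity as U mg–1 protein.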

Mus musculus [4] = assay: Protective effect against adenine-induced chronic renal failure in ig dosed Kunming mouse assessed as decrease in blood urea nitrogen levels in serum administered as qd for 4 successive weeks by diacetyl oxime method; assay type: functional, organism-based
Method in brief: (§2)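 Adenine-fed CRF model in male Kunming mice (20 ± 5 g) housed at 18–20 °C on a 12 h light/dark cycle. Oral dosing at 100 or 200 mg kg–1, with or without Haikunshenxi capsule; ten mice per group. Serum creatinine, BUN, total protein and albumin measured, each group compared with the model group.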

Mus musculus [5] = assay: Protective effect against adenine-induced chronic renal failure in Kunming mouse assessed as weight growth rate at 100 mg/kg, ig qd administered for 4 successive weeks with haikunshenxi capsule measured 24 hrs post last dose (reference value: 32.42 +/- 1.43%); assay type: functional
Method in brief: (§3)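 Male Kunming mice (20 ± 5 g) kept on a 12 h light/dark cycle at 18–20 °C on a standard diet. CRF induced by chronic dietary adenine. Test material given orally at 100 or 200 mg kg–1, alone or with Haikunshenxi capsule, alongside normal, model and capsule-only groups; ten mice per group. Weight growth rate recorded in %, kidney index in mg g–1.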

Mus musculus [6] = assay: Protective effect against adenine-induced chronic renal failure in Kunming mouse assessed as appearance of complete kidney tubules at 100 mg/kg, ig qd administered for 4 successive weeks by haematoxylin and eosin dye-based optical microscopic method; assay type: functional, organism-based
Method in brief: (§4)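 Kidneys were taken from male Kunming mice given an adenine diet plus oral melanin (100 or 200 mg kg–1), with or without Haikunshenxi capsule, ten per group. Histological sections were examined at 400× for glomeruli, tubules, adenine crystals, tubular atrophy and interstitial fibrosis.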

Mus musculus [7] = assay: Protective effect against adenine-induced chronic renal failure in Kunming mouse assessed as nephridial GSH-PX levels at 100 mg/kg, ig qd administered for 4 successive weeks with haikunshenxi capsule by colorimetric method (reference value: 688.45 +/- 12.67 U/L); assay type: functional
Mus musculus [8] = assay: Protective effect against adenine-induced chronic renal failure in Kunming mouse assessed as nephridial GSH levels at 200 mg/kg, ig qd administered for 4 successive weeks by colorimetric method (reference value: 3.05 +/- 0.11 mg/g); assay type: functional
Mus musculus [9] = assay: Protective effect against adenine-induced chronic renal failure in Kunming mouse assessed as appearance of complete glomeruli in kidney at 100 mg/kg, ig qd administered for 4 successive weeks by haematoxylin and eosin dye-based optical microscopic method; assay type: functional, organism-based; method in brief: as §4
Mus musculus [10] = assay: Protective effect against adenine-induced chronic renal failure in ig dosed Kunming mouse assessed as increase in nephridial SOD levels administered as qd for 4 successive weeks by hydroxylamine method; assay type: functional, organism-based
Method in brief: (§5)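 Male Kunming mice (20 ± 5 g) given dietary adenine to induce CRF, then dosed orally at 100 or 200 mg kg–1, with or without Haikunshenxi capsule; n = 10 per group. Kidney homogenate assayed for SOD and CAT (U mg–1 protein), GSH-Px (U L–1), GSH (mg g–1 protein) and MDA (nmol mL–1).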

Mus musculus [11] = assay: Protective effect against adenine-induced chronic renal failure in ig dosed Kunming mouse assessed as decrease in nephridial TNF-alpha levels administered as qd for 4 successive weeks with haikunshenxi capsule; assay type: functional, organism-based; method in brief: as §1
Mus musculus [12] = assay: Protective effect against adenine-induced chronic renal failure in Kunming mouse assessed as reduction in interstitial fibrosis at 200 mg/kg, ig qd administered for 4 successive weeks with haikunshenxi capsule by haematoxylin and eosin dye-based optical microscopic method; assay type: functional, organism-based; method in brief: as §4
Mus musculus [13] = assay: Protective effect against adenine-induced chronic renal failure in ig dosed Kunming mouse assessed as decrease in serum creatinine levels administered as qd for 4 successive weeks with haikunshenxi capsule by picric acid colorimetric method; assay type: functional, organism-based; method in brief: as §2
Mus musculus [14] = assay: Protective effect against adenine-induced chronic renal failure in Kunming mouse assessed as nephridial IL-1beta levels at 200 mg/kg, ig qd administered for 4 successive weeks (reference value: 18.34 +/- 0.25 pg/ml); assay type: functional
Mus musculus [15] = assay: Protective effect against adenine-induced chronic renal failure in Kunming mouse assessed as nephridial CAT levels at 100 mg/kg, ig qd administered for 4 successive weeks with haikunshenxi capsule by visible spectrometry method (reference value: 44.13 +/- 1.25 U/mg); assay type: functional
Mus musculus [16] = assay: Protective effect against adenine-induced chronic renal failure in Kunming mouse assessed as nephridial GSH levels at 100 mg/kg, ig qd administered for 4 successive weeks by colorimetric method (reference value: 3.05 +/- 0.11 mg/g); assay type: functional
Mus musculus [17] = assay: Protective effect against adenine-induced chronic renal failure in ig dosed Kunming mouse assessed as decrease in nephridial IL-6 levels administered as qd for 4 successive weeks; assay type: functional, organism-based; method in brief: as §1
Mus musculus [18] = assay: Protective effect against adenine-induced chronic renal failure in Kunming mouse assessed as weight growth rate at 200 mg/kg, ig qd administered for 4 successive weeks with haikunshenxi capsule measured 24 hrs post last dose (reference value: 32.42 +/- 1.43%); assay type: functional; method in brief: as §3
Mus musculus [19] = assay: Protective effect against adenine-induced chronic renal failure in ig dosed Kunming mouse assessed as increase in nephridial GSH levels administered as qd for 4 successive weeks by colorimetric method; assay type: functional, organism-based; method in brief: as §5
Mus musculus [20] = assay: Protective effect against adenine-induced chronic renal failure in Kunming mouse assessed as nephridial TNF-alpha levels at 100 mg/kg, ig qd administered for 4 successive weeks (reference value: 250.15 +/- 8.10 pg/ml); assay type: functional
Mus musculus [21] = assay: Protective effect against adenine-induced chronic renal failure in ig dosed Kunming mouse assessed as decrease in serum creatinine levels administered as qd for 4 successive weeks by picric acid colorimetric method; assay type: functional, organism-based; method in brief: as §2
Mus musculus [22] = assay: Protective effect against adenine-induced chronic renal failure in Kunming mouse assessed as nephridial TNF-alpha levels at 100 mg/kg, ig qd administered for 4 successive weeks with haikunshenxi capsule (reference value: 250.15 +/- 8.10 pg/ml); assay type: functional
Mus musculus [23] = assay: Protective effect against adenine-induced chronic renal failure in Kunming mouse assessed as nephridial IL-1beta levels at 100 mg/kg, ig qd administered for 4 successive weeks (reference value: 18.34 +/- 0.25 pg/ml); assay type: functional
Mus musculus [24] = assay: Protective effect against adenine-induced chronic renal failure in ig dosed Kunming mouse assessed as decrease in nephridial MDA levels administered as qd for 4 successive weeks by thiobarbituric acid method; assay type: functional, organism-based; method in brief: as §5
Mus musculus [25] = assay: Protective effect against adenine-induced chronic renal failure in Kunming mouse assessed as nephridial iNOS levels at 100 mg/kg, ig qd administered for 4 successive weeks (reference value: 1.98 +/- 0.12 U/mg); assay type: functional

SMILES: Cc1c(=O)c(=O)c2c3c[nH]c4c(C)c(=O)c(=O)c(c5c[nH]c1c52)c43
- Activity (Mus musculus [1]): 38.25 U/mg
- Activity (Mus musculus [2]): 64.45 U/mg
- Activity (Mus musculus [3]): Dose-dependent effect
- Activity (Mus musculus [4]): Dose-dependent effect
- Activity (Mus musculus [5]): 54.34%
- Activity (Mus musculus [6]): Active
- Activity (Mus musculus [7]): 850.44 U/L
- Activity (Mus musculus [8]): 4.84 mg/g
- Activity (Mus musculus [9]): Active
- Activity (Mus musculus [10]): Dose-dependent effect
- Activity (Mus musculus [11]): Dose-dependent effect
- Activity (Mus musculus [12]): Active
- Activity (Mus musculus [13]): Dose-dependent effect
- Activity (Mus musculus [14]): 16.03 pg/mL
- Activity (Mus musculus [15]): 74.25 U/mg
- Activity (Mus musculus [16]): 4.19 mg/g
- Activity (Mus musculus [17]): Dose-dependent effect
- Activity (Mus musculus [18]): 56.64%
- Activity (Mus musculus [19]): Dose-dependent effect
- Activity (Mus musculus [20]): 218.12 pg/mL
- Activity (Mus musculus [21]): Dose-dependent effect
- Activity (Mus musculus [22]): 98.13 pg/mL
- Activity (Mus musculus [23]): 17.66 pg/mL
- Activity (Mus musculus [24]): Dose-dependent effect
- Activity (Mus musculus [25]): 1.79 U/mg
